According to ChEMBL document CHEMBL1938255, “Novel 1-hydroxypiperazine-2,6-diones as new leads in the inhibition of metalloproteinases” (J Med Chem, 2011):

Assays:
[1] = biological target: T1, Interstitial collagenase (Homo sapiens, UniProt P03956); experiment: Inhibition of MMP1 using Mca-Lys-Pro-Leu-Gly-Leu-Dap(Dnp)-Ala-Arg-NH2 as substrate preincubated for 4 hrs measured every 15 secs for 20 mins by fluorescence analysis
T1 sequence (P03956 whole entry): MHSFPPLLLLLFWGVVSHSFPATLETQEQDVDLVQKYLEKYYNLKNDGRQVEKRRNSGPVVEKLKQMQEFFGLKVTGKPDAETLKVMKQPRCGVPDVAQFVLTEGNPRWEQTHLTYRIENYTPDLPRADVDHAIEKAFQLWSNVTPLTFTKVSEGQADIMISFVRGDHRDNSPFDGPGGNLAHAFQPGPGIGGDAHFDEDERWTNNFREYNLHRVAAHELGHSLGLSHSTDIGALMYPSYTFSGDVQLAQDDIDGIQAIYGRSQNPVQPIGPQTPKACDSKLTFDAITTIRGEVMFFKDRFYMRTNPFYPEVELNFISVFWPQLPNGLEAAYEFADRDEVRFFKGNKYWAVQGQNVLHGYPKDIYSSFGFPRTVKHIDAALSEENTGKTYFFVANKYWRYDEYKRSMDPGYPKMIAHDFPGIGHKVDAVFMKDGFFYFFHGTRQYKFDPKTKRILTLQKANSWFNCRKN
Procedure, shortened: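 Pro-MMP1 activated with 2 mM APMA, 2 h, 37 °C. Enzyme at 2.0 nM final was preincubated 4 h at 25 °C with inhibitor at seven concentrations in Tris 50 mM pH 7.5, NaCl 150 mM, CaCl2 10 mM, Brij 35 0.05%, DMSO 1%. Substrate was 2 μM final, read ex 325/em 395 nm every 15 s for 20 min. IC50 from Vi/Vo = 1/(1+[I]/IC50); mean of three experiments.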

[2] = biological target: 72 kDa type IV collagenase (Homo sapiens, UniProt P08253); experiment: Inhibition of human recombinant MMP2 using Mca-Lys-Pro-Leu-Gly-Leu-Dap(Dnp)-Ala-Arg-NH2 as substrate preincubated for 4 hrs measured every 15 secs for 20 mins by fluorescence analysis
Chain of 72 kDa type IV collagenase (P08253 whole entry): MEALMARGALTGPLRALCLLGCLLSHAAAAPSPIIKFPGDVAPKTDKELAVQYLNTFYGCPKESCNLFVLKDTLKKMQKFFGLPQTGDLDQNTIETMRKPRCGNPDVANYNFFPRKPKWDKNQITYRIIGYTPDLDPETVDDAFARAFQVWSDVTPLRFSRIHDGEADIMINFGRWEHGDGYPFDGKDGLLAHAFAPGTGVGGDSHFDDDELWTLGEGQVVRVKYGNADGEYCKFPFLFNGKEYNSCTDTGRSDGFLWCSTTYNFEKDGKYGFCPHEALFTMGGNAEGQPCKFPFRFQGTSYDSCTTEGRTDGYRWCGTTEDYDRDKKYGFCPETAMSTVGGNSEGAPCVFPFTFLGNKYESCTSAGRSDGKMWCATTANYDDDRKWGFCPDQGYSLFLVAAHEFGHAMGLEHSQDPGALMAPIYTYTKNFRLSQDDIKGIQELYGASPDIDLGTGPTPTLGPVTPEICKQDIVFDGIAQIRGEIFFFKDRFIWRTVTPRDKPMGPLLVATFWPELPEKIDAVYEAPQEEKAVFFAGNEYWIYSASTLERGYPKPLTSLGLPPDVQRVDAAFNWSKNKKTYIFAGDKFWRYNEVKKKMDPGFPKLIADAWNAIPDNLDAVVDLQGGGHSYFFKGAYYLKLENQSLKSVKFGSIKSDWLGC
Procedure, shortened: (§1)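 The proenzymes were activated with 2 mM APMA for 1 h at 37 °C. Final enzyme was 0.5 nM for MMP2 and 1.5 nM for MMP8. Each was incubated 4 h at 25 °C with seven inhibitor concentrations in pH 7.5 Tris/NaCl/CaCl2/Brij 35/1% DMSO buffer. With 2 μM substrate, fluorescence (325/395 nm) was read every 15 s for 20 min. IC50 came from fractional initial velocity; mean of three independent runs.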

[3] = biological target: Stromelysin-1 (Homo sapiens, UniProt P08254); experiment: Inhibition of MMP3 using Mca-Arg-Pro-Lys-Pro-Val-Glu-Nva-Trp-Arg-Lys(Dnp)-NH2 as substrate preincubated for 4 hrs measured every 15 secs for 20 mins by fluorescence analysis
Chain of Stromelysin-1 (P08254 whole entry): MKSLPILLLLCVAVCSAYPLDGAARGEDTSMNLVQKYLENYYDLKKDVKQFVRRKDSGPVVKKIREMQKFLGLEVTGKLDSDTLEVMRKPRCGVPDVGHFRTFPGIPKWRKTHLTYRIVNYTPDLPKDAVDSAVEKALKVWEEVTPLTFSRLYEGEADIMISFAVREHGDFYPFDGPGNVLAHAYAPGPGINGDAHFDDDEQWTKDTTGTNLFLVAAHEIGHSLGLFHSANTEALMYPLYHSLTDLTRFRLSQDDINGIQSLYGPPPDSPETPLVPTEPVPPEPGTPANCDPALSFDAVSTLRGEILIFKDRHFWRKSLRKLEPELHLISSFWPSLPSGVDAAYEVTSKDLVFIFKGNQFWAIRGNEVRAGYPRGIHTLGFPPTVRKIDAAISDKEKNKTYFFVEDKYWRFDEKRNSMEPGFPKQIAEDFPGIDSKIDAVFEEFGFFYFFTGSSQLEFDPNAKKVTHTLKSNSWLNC
Procedure, shortened: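 Pro-MMP3 activated with trypsin 5 μg/mL, 30 min, 37 °C, then soybean trypsin inhibitor 62 μg/mL. Enzyme at 5 nM final was incubated 4 h at 25 °C with seven inhibitor concentrations in Tris 50 mM pH 7.5, NaCl 150 mM, CaCl2 10 mM, Brij 35 0.05%, DMSO 1%.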

[4] = biological target: T2, Matrilysin (Homo sapiens, UniProt P09237); experiment: Inhibition of MMP7 using Mca-Lys-Pro-Leu-Gly-Leu-Dap(Dnp)-Ala-Arg-NH2 as substrate preincubated for 4 hrs measured every 15 secs for 20 mins by fluorescence analysis
T2 sequence (P09237 whole entry): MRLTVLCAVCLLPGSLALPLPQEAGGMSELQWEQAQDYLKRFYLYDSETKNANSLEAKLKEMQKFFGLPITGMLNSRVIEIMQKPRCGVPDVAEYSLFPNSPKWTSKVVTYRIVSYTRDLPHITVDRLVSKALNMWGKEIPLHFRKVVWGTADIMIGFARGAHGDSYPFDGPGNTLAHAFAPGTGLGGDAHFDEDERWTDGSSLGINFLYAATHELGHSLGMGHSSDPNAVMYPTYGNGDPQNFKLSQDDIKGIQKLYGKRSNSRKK
Procedure, shortened: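 Pro-MMP7 activated with 3.3 mM APMA, 2 h, 37 °C, then used at 1.3 nM final. Enzyme was preincubated with seven inhibitor concentrations for 4 h at 25 °C in pH 7.5 Tris buffer with NaCl, CaCl2, Brij 35 and 1% DMSO. Fluorogenic substrate 2 μM final; fluorescence (325/395 nm) recorded every 15 s for 20 min. IC50 from initial-velocity ratio; mean of three experiments.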

[5] = biological target: Neutrophil collagenase (Homo sapiens, UniProt P22894); experiment: Inhibition of human recombinant MMP8 using Mca-Lys-Pro-Leu-Gly-Leu-Dap(Dnp)-Ala-Arg-NH2 as substrate preincubated for 4 hrs measured every 15 secs for 20 mins by fluorescence analysis; procedure, shortened: as §1
Chain of Neutrophil collagenase (P22894 whole entry): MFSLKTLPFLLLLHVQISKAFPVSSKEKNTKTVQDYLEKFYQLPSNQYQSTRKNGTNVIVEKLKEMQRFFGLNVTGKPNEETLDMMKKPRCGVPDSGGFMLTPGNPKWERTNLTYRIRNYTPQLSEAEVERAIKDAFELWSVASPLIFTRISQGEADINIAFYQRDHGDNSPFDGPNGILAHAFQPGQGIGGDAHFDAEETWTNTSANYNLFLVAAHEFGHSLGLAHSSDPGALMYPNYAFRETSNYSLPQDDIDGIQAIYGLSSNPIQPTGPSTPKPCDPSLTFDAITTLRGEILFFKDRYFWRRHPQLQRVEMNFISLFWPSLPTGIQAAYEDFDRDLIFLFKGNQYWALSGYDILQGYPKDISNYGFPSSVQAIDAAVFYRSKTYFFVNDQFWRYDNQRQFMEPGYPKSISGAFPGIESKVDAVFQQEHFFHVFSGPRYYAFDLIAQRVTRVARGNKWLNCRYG

[6] = biological target: Matrix metalloproteinase-9 (Homo sapiens, UniProt P14780); experiment: Inhibition of human recombinant MMP9 using Mca-Lys-Pro-Leu-Gly-Leu-Dap(Dnp)-Ala-Arg-NH2 as substrate preincubated for 4 hrs measured every 15 secs for 20 mins by fluorescence analysis
Chain of Matrix metalloproteinase-9 (P14780 whole entry): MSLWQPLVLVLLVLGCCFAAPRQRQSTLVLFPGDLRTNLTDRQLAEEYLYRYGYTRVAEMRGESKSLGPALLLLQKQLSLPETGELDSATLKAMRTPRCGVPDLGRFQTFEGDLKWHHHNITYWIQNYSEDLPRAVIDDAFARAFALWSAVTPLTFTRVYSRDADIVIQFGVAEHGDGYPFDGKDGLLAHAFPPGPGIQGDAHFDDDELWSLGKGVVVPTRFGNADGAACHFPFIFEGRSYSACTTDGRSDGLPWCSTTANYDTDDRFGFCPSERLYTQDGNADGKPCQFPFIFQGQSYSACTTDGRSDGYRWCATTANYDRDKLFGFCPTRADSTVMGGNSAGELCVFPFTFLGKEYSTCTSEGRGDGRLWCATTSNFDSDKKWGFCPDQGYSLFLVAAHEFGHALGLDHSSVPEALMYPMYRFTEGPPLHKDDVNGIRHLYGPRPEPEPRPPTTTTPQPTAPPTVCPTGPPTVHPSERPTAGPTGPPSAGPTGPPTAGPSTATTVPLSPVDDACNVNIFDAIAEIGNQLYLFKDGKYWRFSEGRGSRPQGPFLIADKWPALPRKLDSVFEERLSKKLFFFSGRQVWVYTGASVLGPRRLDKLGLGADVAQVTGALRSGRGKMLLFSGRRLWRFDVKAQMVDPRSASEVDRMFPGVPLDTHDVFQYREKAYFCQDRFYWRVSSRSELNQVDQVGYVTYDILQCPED
Procedure, shortened: (§2)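 APMA activation at 1 mM, 1 h, 37 °C. Final enzyme was 0.3 nM for MMP13 and 1.3 nM for MMP9. Enzyme and inhibitor (seven concentrations) were incubated 4 h at 25 °C in Tris 50 mM pH 7.5 buffer with 150 mM NaCl, 10 mM CaCl2, 0.05% Brij 35, 1% DMSO. Substrate 2 μM final, ex 325/em 395 nm, every 15 s over 20 min. IC50 via Vi/Vo = 1/(1+[I]/IC50); three experiments averaged.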

[7] = biological target: Macrophage metalloelastase (Homo sapiens, UniProt P39900); experiment: Inhibition of MMP12 using Mca-Lys-Pro-Leu-Gly-Leu-Dap(Dnp)-Ala-Arg-NH2 as substrate preincubated for 4 hrs measured every 15 secs for 20 mins by fluorescence analysis
Chain of Macrophage metalloelastase (P39900 whole entry): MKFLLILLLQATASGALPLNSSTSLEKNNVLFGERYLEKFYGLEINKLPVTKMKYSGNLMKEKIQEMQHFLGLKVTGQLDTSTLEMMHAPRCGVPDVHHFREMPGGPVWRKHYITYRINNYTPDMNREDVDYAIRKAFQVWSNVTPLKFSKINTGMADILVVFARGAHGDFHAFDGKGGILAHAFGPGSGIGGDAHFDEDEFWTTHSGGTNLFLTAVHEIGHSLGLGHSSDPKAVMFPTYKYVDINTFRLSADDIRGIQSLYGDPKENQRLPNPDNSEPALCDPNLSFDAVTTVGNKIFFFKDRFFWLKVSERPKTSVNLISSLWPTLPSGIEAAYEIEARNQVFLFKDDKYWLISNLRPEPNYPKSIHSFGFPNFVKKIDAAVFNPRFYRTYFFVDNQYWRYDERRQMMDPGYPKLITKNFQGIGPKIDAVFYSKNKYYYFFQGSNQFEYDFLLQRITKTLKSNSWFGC
Procedure, shortened: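 Pro-MMP12 was autoactivated for 30 h at 37 °C in assay buffer (Tris 50 mM pH 7.5, NaCl 150 mM, CaCl2 10 mM, Brij 35 0.05%, DMSO 1%). Enzyme at 1.0 nM final was incubated 4 h at 25 °C with seven inhibitor concentrations. Substrate 2 μM final, fluorescence ex 325/em 395 nm every 15 s for 20 min. IC50 via initial-velocity equation; mean of three experiments.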

[8] = biological target: Collagenase 3 (Homo sapiens, UniProt P45452); experiment: Inhibition of MMP13 using Mca-Lys-Pro-Leu-Gly-Leu-Dap(Dnp)-Ala-Arg-NH2 as substrate preincubated for 4 hrs measured every 15 secs for 20 mins by fluorescence analysis; procedure, shortened: as §2
[9] = biological target: Matrix metalloproteinase-14 (Homo sapiens, UniProt P50281); experiment: Inhibition of human recombinant MMP14 using Mca-Lys-Pro-Leu-Gly-Leu-Dap(Dnp)-Ala-Arg-NH2 as substrate preincubated for 4 hrs measured every 15 secs for 20 mins by fluorescence analysis
Procedure, shortened: (§3)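 Catalytic domains of MMP14 (1.0 nM final) and MMP16 (15 nM), and TACE (7.5 nM), were incubated 4 h at 25 °C with seven inhibitor concentrations. Buffer was Tris 50 mM pH 7.5, NaCl 150 mM, CaCl2 10 mM, Brij 35 0.05%, DMSO 1%. Substrate 2 μM final; hydrolysis read at 325/395 nm every 15 s for 20 min. IC50 from Vi/Vo = 1/(1+[I]/IC50); mean of three experiments.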

[10] = biological target: Matrix metalloproteinase-16 (Homo sapiens, UniProt P51512); experiment: Inhibition of human recombinant MMP16 using Mca-Lys-Pro-Leu-Gly-Leu-Dap(Dnp)-Ala-Arg-NH2 as substrate preincubated for 4 hrs measured every 15 secs for 20 mins by fluorescence analysis; procedure, shortened: as §3
Chain of Matrix metalloproteinase-16 (P51512 whole entry, the tested form may be a part): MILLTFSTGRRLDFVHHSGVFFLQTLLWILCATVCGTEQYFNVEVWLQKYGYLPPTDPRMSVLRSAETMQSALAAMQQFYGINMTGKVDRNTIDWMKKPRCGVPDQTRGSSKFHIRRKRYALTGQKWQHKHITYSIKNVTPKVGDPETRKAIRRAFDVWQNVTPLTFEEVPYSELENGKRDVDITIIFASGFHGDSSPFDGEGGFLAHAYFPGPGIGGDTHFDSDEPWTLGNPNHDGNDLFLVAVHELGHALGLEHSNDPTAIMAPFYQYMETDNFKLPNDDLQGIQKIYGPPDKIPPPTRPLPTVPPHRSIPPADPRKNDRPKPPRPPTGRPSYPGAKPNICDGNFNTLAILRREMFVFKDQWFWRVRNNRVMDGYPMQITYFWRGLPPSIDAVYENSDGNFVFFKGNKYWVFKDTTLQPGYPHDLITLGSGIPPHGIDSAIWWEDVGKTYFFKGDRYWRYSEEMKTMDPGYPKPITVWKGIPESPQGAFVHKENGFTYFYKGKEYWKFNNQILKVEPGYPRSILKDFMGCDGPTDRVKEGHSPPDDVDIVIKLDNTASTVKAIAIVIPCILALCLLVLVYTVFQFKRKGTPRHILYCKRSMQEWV

[11] = biological target: Disintegrin and metalloproteinase domain-containing protein 17 (Homo sapiens, UniProt P78536); experiment: Inhibition of TACE using Mca-Lys-Pro-Leu-Gly-Leu-Dap(Dnp)-Ala-Arg-NH2 as substrate preincubated for 4 hrs measured every 15 secs for 20 mins by fluorescence analysis; procedure, shortened: as §3
Chain of Disintegrin and metalloproteinase domain-containing protein 17 (P78536 whole entry, the tested form may be a part): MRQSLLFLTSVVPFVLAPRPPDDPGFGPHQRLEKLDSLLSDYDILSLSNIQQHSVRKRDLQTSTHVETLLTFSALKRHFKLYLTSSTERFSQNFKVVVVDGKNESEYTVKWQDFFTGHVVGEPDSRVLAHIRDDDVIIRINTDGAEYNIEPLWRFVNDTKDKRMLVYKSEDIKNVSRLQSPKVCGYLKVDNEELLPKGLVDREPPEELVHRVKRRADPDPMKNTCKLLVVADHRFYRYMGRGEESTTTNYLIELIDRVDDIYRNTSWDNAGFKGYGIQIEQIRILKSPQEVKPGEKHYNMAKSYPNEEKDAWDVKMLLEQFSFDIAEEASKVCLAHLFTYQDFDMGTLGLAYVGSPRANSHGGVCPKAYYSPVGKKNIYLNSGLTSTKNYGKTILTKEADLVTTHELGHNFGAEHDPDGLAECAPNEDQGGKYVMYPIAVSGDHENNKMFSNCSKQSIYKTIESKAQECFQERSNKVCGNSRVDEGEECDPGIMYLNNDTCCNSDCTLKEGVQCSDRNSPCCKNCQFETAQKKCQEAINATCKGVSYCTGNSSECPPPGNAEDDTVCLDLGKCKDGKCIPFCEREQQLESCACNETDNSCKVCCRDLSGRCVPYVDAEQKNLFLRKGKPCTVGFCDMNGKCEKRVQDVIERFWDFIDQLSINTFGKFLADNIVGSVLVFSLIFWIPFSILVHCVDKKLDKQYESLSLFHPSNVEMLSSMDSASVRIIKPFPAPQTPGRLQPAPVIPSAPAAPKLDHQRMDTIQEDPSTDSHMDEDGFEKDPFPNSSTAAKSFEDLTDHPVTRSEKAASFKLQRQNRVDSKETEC

[12] = Stability in D2O assessed as compound decomposition at pD 2 after 24 hrs by NMR spectroscopy; format: physicochemical; conditions: pH 2, read-out: Drug metabolism
[13] = Stability in D2O assessed as compound decomposition at pD 2 after 48 hrs by NMR spectroscopy; format: physicochemical; conditions: pH 2, read-out: Drug metabolism
[14] = Stability in D2O assessed as compound decomposition at pD 2 after 5 days by NMR spectroscopy; format: physicochemical; conditions: pH 2, read-out: Drug metabolism
[15] = Stability in D2O assessed as compound decomposition at pD 2 after 10 days by NMR spectroscopy; format: physicochemical; conditions: pH 2, read-out: Drug metabolism
[16] = Stability in D2O assessed as compound decomposition at pD 7 after 24 hrs by NMR spectroscopy; format: physicochemical; conditions: pH 7, read-out: Drug metabolism
[17] = Stability in D2O assessed as compound decomposition at pD 7 after 3 days by NMR spectroscopy; format: physicochemical; conditions: pH 7, read-out: Drug metabolism
[18] = Stability in D2O assessed as compound decomposition at pD 7 after 5 days by NMR spectroscopy; format: physicochemical; conditions: pH 7, read-out: Drug metabolism
[19] = Stability in D2O assessed as compound decomposition at pD 7 after 20 days by NMR spectroscopy; format: physicochemical; conditions: pH 7, read-out: Drug metabolism

Compound	IC50 [1]	IC50 [2]	IC50 [3]	IC50 [4]	IC50 [5]	IC50 [6]	IC50 [7]	IC50 [8]	IC50 [9]	IC50 [10]	IC50 [11]	degraded at 24 h [12]	degraded at 48 h [13]	degraded at 120 h [14]	degraded at 240 h [15]	degraded at 24 h [16]	degraded at 72 h [17]	degraded at 120 h [18]	degraded at 480 h [19]
COc1ccc(S(=O)(=O)N2CC(=O)N(O)C(=O)[C@H]2C(C)C)cc1	4900 nM	1200 nM	3400 nM	39000 nM	300 nM	690 nM	66 nM	300 nM	2200 nM	1100 nM	33000 nM	< 1%	2%	5%	8%	< 1%	3%	6%	7%
CC(C)[C@@H]1C(=O)N(O)C(=O)CN1S(=O)(=O)c1ccc(-c2ccccc2)cc1	1300 nM	240 nM	3900 nM	–	67 nM	660 nM	19 nM	52 nM	3900 nM	2200 nM	16000 nM	–	–	–	–	–	–	–	–
CC(C)[C@@H]1C(=O)N(O)C(=O)CN1S(=O)(=O)c1ccc(Oc2ccccc2)cc1	1600 nM	30 nM	220 nM	–	21 nM	30 nM	23 nM	9.5 nM	83 nM	39 nM	10000 nM	–	–	–	–	–	–	–	–
CC(C)[C@H](C(=O)NO)N(CC(=O)O)S(=O)(=O)c1ccc(Oc2ccccc2)cc1	–	–	6.7 nM	–	–	–	–	–	–	–	–	–	–	–	–	–	–	–	–
COc1ccc(S(=O)(=O)N(Cc2cccnc2)[C@@H](C(=O)NO)C(C)C)cc1 [CGS-27023A]	–	–	–	380 nM	–	–	–	–	–	–	–	–	–	–	–	–	–	–	–
